Test results as given in ChEMBL document CHEMBL4266007, “Synthesis and Biological Evaluation of an Indazole-Based Selective Protein Arginine Deiminase 4 (PAD4) Inhibitor” (ACS Med Chem Lett, 2018).
The source made the active and inactive calls. The rule behind the calls is not given here.

Experiments:
[1] = target: T1, Protein-arginine deiminase type-4 (Homo sapiens, UniProt Q9UM07); test: Inhibition of PAD4 in human HL60 cells assessed as reduction in A23187-induced citrullinated H4 level at 5 to 10 uM preincubated for 15 mins followed by A23187 addition measured after 15 mins by Western blot analysis; format: cell-based
Method in brief: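 HL-60 cells differentiated into mature granulocytes, which express PAD4, then stimulated with a calcium ionophore to trigger histone H4 citrullination. Cell lysates were analysed by Western blot using an anti-citrulline histone H4 antibody.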

Homo sapiens [2] = species on record: Homo sapiens; test: Ratio of Kinact/Ki for PAD4 (unknown origin) to Kinact/Ki for PAD3 (unknown origin)
Homo sapiens [3] = species on record: Homo sapiens; test: Ratio of Kinact/Ki for PAD4 (unknown origin) to Kinact/Ki for PAD2 (unknown origin)
Homo sapiens [4] = species on record: Homo sapiens; test: Ratio of Kinact/Ki for PAD4 (unknown origin) to Kinact/Ki for PAD1 (unknown origin)
Homo sapiens [5] = species on record: Homo sapiens; test: Ratio of Kinact/Ki for PAD2 (unknown origin) to Kinact/Ki for PAD4 (unknown origin)
Homo sapiens [6] = species on record: Homo sapiens; test: Ratio of Kinact/Ki for PAD2 (unknown origin) to Kinact/Ki for PAD1 (unknown origin)
Homo sapiens [7] = species on record: Homo sapiens; test: Ratio of Kinact/Ki for PAD2 (unknown origin) to Kinact/Ki for PAD3 (unknown origin)
Homo sapiens [8] = species on record: Homo sapiens; test: Ratio of Kinact/Ki for PAD3 (unknown origin) to Kinact/Ki for PAD1 (unknown origin)
Homo sapiens [9] = species on record: Homo sapiens; test: Ratio of Kinact/Ki for PAD3 (unknown origin) to Kinact/Ki for PAD4 (unknown origin)
Homo sapiens [10] = species on record: Homo sapiens; test: Ratio of Kinact/Ki for PAD3 (unknown origin) to Kinact/Ki for PAD2 (unknown origin)
Homo sapiens [11] = species on record: Homo sapiens; test: Ratio of Kinact/Ki for PAD1 (unknown origin) to Kinact/Ki for PAD2 (unknown origin)
Homo sapiens [12] = species on record: Homo sapiens; test: Ratio of Kinact/Ki for PAD1 (unknown origin) to Kinact/Ki for PAD3 (unknown origin)
Homo sapiens [13] = species on record: Homo sapiens; test: Ratio of Kinact/Ki for PAD1 (unknown origin) to Kinact/Ki for PAD4 (unknown origin)
[14] = target: T1, Protein-arginine deiminase type-4; test: Inhibition of PAD4 (unknown origin) preincubated for 15 mins followed by BAEE addition measured after 15 mins by spectrophotometric method

T1 sequence (Q9UM07 whole entry): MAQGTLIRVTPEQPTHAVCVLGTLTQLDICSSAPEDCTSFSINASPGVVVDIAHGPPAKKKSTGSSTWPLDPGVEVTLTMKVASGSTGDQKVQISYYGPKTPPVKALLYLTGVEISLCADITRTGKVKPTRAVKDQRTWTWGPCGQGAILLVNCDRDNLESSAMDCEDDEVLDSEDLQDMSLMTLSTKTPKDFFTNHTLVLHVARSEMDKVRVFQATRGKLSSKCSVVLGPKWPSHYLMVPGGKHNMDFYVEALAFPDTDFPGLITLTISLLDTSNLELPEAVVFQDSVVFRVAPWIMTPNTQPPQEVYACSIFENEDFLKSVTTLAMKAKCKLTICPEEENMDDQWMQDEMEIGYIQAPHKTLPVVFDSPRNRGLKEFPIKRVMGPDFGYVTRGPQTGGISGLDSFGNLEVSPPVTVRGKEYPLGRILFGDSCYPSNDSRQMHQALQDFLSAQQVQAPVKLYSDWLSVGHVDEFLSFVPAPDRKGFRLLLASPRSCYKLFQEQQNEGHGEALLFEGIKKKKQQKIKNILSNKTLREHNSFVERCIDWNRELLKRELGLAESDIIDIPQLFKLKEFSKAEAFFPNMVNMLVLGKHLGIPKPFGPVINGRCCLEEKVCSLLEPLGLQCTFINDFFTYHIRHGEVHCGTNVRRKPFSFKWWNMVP

`N=C(CCl)NCCCc1nn(CC2CCCC2)c2cc(Cl)c(Cl)c(Cl)c12` was tested, and the inhibition [1] was “Active”, the Ratio (Homo sapiens [2]) was 11 and the Ratio (Homo sapiens [3]) was 58. The Ratio (Homo sapiens [4]) was 2700.

`N=C(CCl)NCCCc1nn(CC2CCCC2)c2cc(Cl)ccc12` showed a Ratio (Homo sapiens [2]) of 2.

In the case of `CCN1Cc2ccc(C(=O)N[C@@H](CCCNC(=N)CF)c3nc4c(OC)cccc4n3C)cc2C1=O`, the Ratio (Homo sapiens [5]) is reported as greater than 5, the Ratio (Homo sapiens [6]) is reported as greater than 5 and the Ratio (Homo sapiens [7]) is reported as greater than 5.

`N=C(CCl)NCCCc1nn(CC2CCCC2)c2ccc(Cl)cc12` showed a Ratio (Homo sapiens [2]) of 1.6.

Compound `N=C(CCl)NCCCC1NC(=O)N(Cc2ccc(-c3ccccc3Cl)cc2)C1=O` (racemic) has a Ratio (Homo sapiens [8]) greater than 10, a Ratio (Homo sapiens [9]) greater than 10 and a Ratio (Homo sapiens [10]) greater than 10.

With `N=C(CCl)NCCC[C@H](NC(=O)c1ccccc1)C(N)=O` the inhibition [1] was “Active”.

Work on `N=C(CCl)NCCCc1nn(CC2CCCC2)c2cccc(Cl)c12` yielded a Ratio (Homo sapiens [2]) of 1.3.

Work on `CC(C)(C)n1nnc([C@H](CCCNC(=N)CCl)NC(=O)c2cccc(C(=O)O)c2)n1` yielded a Ratio (Homo sapiens [11]) greater than 3, a Ratio (Homo sapiens [12]) greater than 3 and a Ratio (Homo sapiens [13]) greater than 3.

`N=C(CCl)NCCCc1nn(CC2CCCC2)c2cc(Cl)cc(Cl)c12` gave a Ratio (Homo sapiens [2]) of 7.5, a Ratio (Homo sapiens [3]) of 72 and a Ratio (Homo sapiens [4]) of 3300.

`Cn1cc(CCCNC(=N)CCl)c2ccccc21` was tested, and the IC50 [14] was 190 µM.
